Published values from different studies.
Lines come from different studies, so protocols differ.
Target: Serine/threonine-protein kinase 38-like (STK38L, Homo sapiens, UniProt Q9Y2H1)

| SMILES | test | conditions | remaining binding [%] |
| --- | --- | --- | --- |
| Cc1cc(C)c(-n2ccn3nc(-c4cccnc4)cc23)cc1NC(=O)c1cc(C#N)cc(S(F)(F)(F)(F)F)c1 | binding, competition with immobilised ligand | 0.1 µM | 98.9 |
| CCN1CCN(Cc2ccc(C(=O)Nc3ccc(C)c(Oc4ccc5c(c4)CC(=O)N5)c3)cc2C(F)(F)F)CC1 | binding, competition with immobilised ligand | 1 µM | 100 |
| FC(F)(F)Oc1cccc(-c2cnc3ccc(-c4ccncc4)nn23)c1 | cell-free assay, competition with immobilised ligand | 5 µM | 89 |
| Cc1nccc(COC(=O)N2C[C@@H]3[C@@H](CNC(=O)c4ccc5[nH]nnc5c4)[C@@H]3C2)n1 | cell-free assay, competition with immobilised ligand | 1 µM | 70 |
| CN(CCCC(F)(F)F)c1nccc(-c2cnn3ncccc23)n1 | binding | 1 µM | 100 |
| O=C(c1ccc(Nc2ncc(Cl)c(-c3ccc(Cl)s3)n2)cc1)N1CCC(N2CCCC2)CC1 | binding, competition with immobilised ligand | 1 µM | 84 |
| C=CC(=O)N1CCC(C(=O)NCC(=O)N2CCN(c3nc(-c4cnc(N)nc4C(F)F)nc(N4CCOCC4)n3)CC2)CC1 | binding, competition with immobilised ligand | 1 µM | 97 |
| COc1ccc2cc(OCC3(C(=O)O)CN(C(=O)c4ccc(F)cc4)C3)ccc2c1 | binding, competition with immobilised ligand | 1 µM | 86 |
| c1cncc(-c2cccc(Nc3nccc(NC4CCCCC4)n3)c2)c1 | binding, competition with immobilised ligand | 10 µM | 100 |
| O=C(NC[C@@H]1[C@H]2CN(C(=O)OCc3cc(C(F)(F)F)cc(C(F)(F)F)c3)C[C@@H]12)c1ccc2[nH]nnc2c1 | cell-free assay, competition with immobilised ligand | 1 µM | 45 |
| CN(C)c1nccc(-c2cnc3ncccn23)n1 | binding | 1 µM | 100 |
| N#CC1(c2ccccn2)CCN(Cc2cc(C(=O)N3CCCC3)c(=O)n3ccccc23)CC1 | cell-free assay, competition with immobilised ligand | 1 µM | 90 |
| CN(c1nccc(-c2cnn3ncccc23)n1)C1CC1 | binding | 1 µM | 100 |
| O=C(NCC1CCOCC1)c1n[nH]cc1NC(=O)c1c(F)cccc1F | binding, competition with immobilised ligand | 1 µM | 87 |
| O=C(c1ccc(Nc2ncc(Cl)c(-c3cc4ccccc4s3)n2)cc1)N1CCC(N2CCCC2)CC1 | binding, competition with immobilised ligand | 1 µM | 74 |
| CN(C)c1nccc(-c2cnn3ncccc23)n1 | binding | 1 µM | 85 |
| CNC(=O)Nc1ccc2c(c1)[C@@]1(CC2)OC(=O)N(CC(=O)N(Cc2ccc(F)cc2)[C@@H](C)C(F)(F)F)C1=O | binding, competition with immobilised ligand | 1 µM | 67 |
| O=C(NCCCN1CCOCC1)c1ccc(Nc2ncc(Cl)c(-c3ccc(Cl)s3)n2)cc1 | binding, competition with immobilised ligand | 1 µM | 82 |
| N[C@@H]1CCN(c2nccc(-c3cnn4ncccc34)n2)C1 | binding | 1 µM | 100 |
| COc1cnc(Nc2cccc(S(N)(=O)=O)c2)nc1N1CCN(c2ccccc2)CC1 | binding, competition with immobilised ligand | 1 µM | 96 |
| O=S(=O)(NC1CCC(c2cc(F)ccc2F)(S(=O)(=O)c2ccc(Cl)cc2)CC1)C(F)(F)F (stereo not shown) | binding, competition with immobilised ligand | 1 µM | 75 |
| C[C@H]1CCN(c2nccc(-c3cnn4ncccc34)n2)C1 | binding | 1 µM | 83 |
